# Measured values taken from ChEMBL document CHEMBL3526066, “In vitro metabolism of 17-(dimethylaminoethylamino)-17-demethoxygeldanamycin in human liver microsomes” (Drug Metab Dispos, 2011).
# Key:
# Liver microsome [1] = assay: Drug level in boiled human liver microsomes treated with geldanamycin after 2 hrs; format: ADME
# Outline: (§1)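 Substrate (5 µM final) was incubated at 37°C with HLMs (1 mg/ml; boiled HLMs as negative control) in 0.1 M phosphate buffer with 3.3 mM MgCl2 and 1 mM β-NADPH, with or without 5 mM reduced GSH. Aliquots were taken at 1, 5, 10, 15, 30, 45, 60 and 120 min and quenched with ice-cold acetonitrile containing internal standard. Samples were analysed by LC-MS/MS, with values given as percent of the analyte/internal-standard peak area ratio at 1 min.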
# Liver microsome [2] = assay: Drug level in human liver microsomes treated with 1 uM 17-DMAG by liquid chromatography-tandem mass spectrometry in presence of 10 uM alpha-naphthoflavone CYP1A2 inhibitor; format: ADME
# Outline: (§2)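 Pooled HLMs in 0.1 M phosphate buffer pH 7.4 with 1 mM β-NADPH, 3.3 mM MgCl2 and the selective inhibitor were preincubated 3 min at 37°C in a shaking water bath. 17-DMAG (1 µM final) was then added and incubated 20 min at 37°C, with parallel no-inhibitor controls. M1, M2, M3, M4 and M6 were quantified by LC-MS/MS MRM. Inhibition was taken as the ratio of metabolite formed with versus without inhibitor.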
# Cytochrome P450 3A4 = Cytochrome P450 3A4 (Homo sapiens, UniProt P08684); assay: Drug level assessed as human recombinant CYP3A4-mediated oxidative metabolism treated with 1 uM 17-DMAG after 30 mins by liquid chromatography-tandem mass spectrometry; format: ADME; conditions: recombinant enzyme, 0.5 h
# Sequence of Cytochrome P450 3A4 (P08684 whole entry): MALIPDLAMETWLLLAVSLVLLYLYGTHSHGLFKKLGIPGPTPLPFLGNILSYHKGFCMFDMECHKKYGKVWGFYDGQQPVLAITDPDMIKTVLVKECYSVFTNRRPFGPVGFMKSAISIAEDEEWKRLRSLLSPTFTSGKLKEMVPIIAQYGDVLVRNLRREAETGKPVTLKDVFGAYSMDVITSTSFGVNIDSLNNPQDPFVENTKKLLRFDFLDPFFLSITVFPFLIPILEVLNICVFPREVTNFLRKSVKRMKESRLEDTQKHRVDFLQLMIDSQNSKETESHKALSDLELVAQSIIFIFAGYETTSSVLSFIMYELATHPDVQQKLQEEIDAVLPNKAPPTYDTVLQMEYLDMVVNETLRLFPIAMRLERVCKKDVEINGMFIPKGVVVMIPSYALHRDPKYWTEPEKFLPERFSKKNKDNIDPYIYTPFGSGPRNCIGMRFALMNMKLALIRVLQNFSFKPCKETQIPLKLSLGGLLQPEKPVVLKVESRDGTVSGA
# Outline: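 Recombinant human P450 (E. coli-expressed, coexpressed with cytochrome b5), 20 pmol per 200 µl incubation with 0.2 mg reduced β-NADPH and 3.3 mM MgCl2 in 0.1 M phosphate buffer pH 7.4. Preincubated at 37°C in a shaking water bath, then 1 µM 17-DMAG added. E. coli control microsomes lacking P450 cDNA served as negative control. Metabolite (M1–M4, M6) formation rates were read by LC-MS/MS MRM and expressed as percent of the CYP3A4 rate.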
# Liver microsome [3] = assay: Drug level in human liver microsomes treated with 1 uM 17-DMAGby liquid chromatography-tandem mass spectrometry in presence of 1 uM sulfaphenazole CYP2C9 inhibitor; format: ADME; outline: as §2
# Liver microsome [4] = assay: Drug level in human liver microsomes treated with 1 uM 17-DMAG by liquid chromatography-tandem mass spectrometry in presence of 1 uM tranylcypromine CYP2A6 inhibitor; format: ADME; outline: as §2
# Liver microsome [5] = assay: Retention time in human liver microsomes treated with 10 uM […] after 2 hrs by liquid chromatography-tandem mass spectrometry; format: ADME
# Outline: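 17-DMAG (10 µM initial) was incubated with HLMs (1 mg/ml) in 0.1 M phosphate buffer with 3.3 mM MgCl2 and 1 mM β-NADPH at 37°C for 2 h alongside negative controls, then quenched with ice-cold acetonitrile. Samples were run on a C18 column with a 0.1% formic acid/ammonium formate–acetonitrile gradient (10–90% B in 10 min) using MS full scan, MRM, EPI and MS3 scans.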
# Liver microsome [6] = assay: Drug level in human liver microsomes treated with 1 uM 17-DMAG by liquid chromatography-tandem mass spectrometry in presence of 1 uM quercetin CYP2C8 inhibitor; format: ADME; outline: as §2
# Liver microsome [7] = assay: Drug level in human liver microsomes treated with 1 uM 17-DMAG by liquid chromatography-tandem mass spectrometry in presence of 10 uM ticlopidine CYP2B6 inhibitor; format: ADME; outline: as §2
# Liver microsome [8] = assay: Drug level in human liver microsomes treated with 1 uM 17-DMAG by liquid chromatography-tandem mass spectrometry in presence of 10 uM diethyldithiocarbamate CYP2E1 inhibitor; format: ADME; outline: as §2
# Liver microsome [9] = assay: Drug level in human liver microsomes treated with 1 uM 17-DMAG by liquid chromatography-tandem mass spectrometry in presence of 1 uM quinidine CYP2D6 inhibitor; format: ADME; outline: as §2
# Liver microsome [10] = assay: Drug metabolism in human liver microsomes assessed as (4E,6Z,8S,9S,10E,12S,13R,14S,16R)-19-(2-(dimethylamino)ethylamino)-8,13-dihydroxy-14-methoxy-4,10,12,16-tetramethyl-3,20,22-trioxo-2-azabicyclo[16.3.1]docosa-1(21),4,6,10,18-pentaen-9-yl carbamate formation at 1 uM 17-DMAG by liquid chromatography-tandem mass spectrometry in presence of 1 uM ketoconazole CYP3A inhibitor; format: ADME
# [11] = Drug metabolism in human liver microsomes assessed as stability after 5 mins relative to control in presence of reduced GSH by liquid chromatography-tandem mass spectrometry; format: ADME; outline: as §1
# [12] = Drug metabolism in human liver microsomes assessed as stability after 2 hrs relative to control by liquid chromatography-tandem mass spectrometry; format: ADME; conditions: read-out: Stability
# Outline: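 Pooled human liver microsomes (1 mg/ml) were incubated at 37°C with substrate (5 µM final), 1 mM β-NADPH and 3.3 mM MgCl2 in 0.1 M phosphate buffer, with or without 5 mM reduced GSH. Aliquots were taken from 1 to 120 min and quenched in ice-cold acetonitrile containing internal standard. LC-MS/MS peak-area ratios to internal standard were normalised to the 1-min sample.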
# [13] = Drug metabolism in human liver microsomes assessed as stability during first 5 mins relative to control in presence of reduced GSH by liquid chromatography-tandem mass spectrometry; format: ADME; conditions: read-out: Stability; outline: as §1
# [14] = Drug metabolism in human liver microsomes assessed as stability after 120 mins relative to control in presence of reduced GSH by liquid chromatography-tandem mass spectrometry; format: ADME; conditions: read-out: Stability; outline: as §1
# Liver microsome [15] = assay: Drug metabolism in human liver microsomes assessed as 17-(allylamino)-17-demethoxygeldanamycin hydroquinone formation after 1 hr relative to control by liquid chromatography-tandem mass spectrometry; format: ADME; outline: as §1
# Liver microsome [16] = assay: Drug metabolism in human liver microsomes assessed as stability after 45 mins relative to control by liquid chromatography-tandem mass spectrometry; format: ADME; conditions: 0.75 h; outline: as §1
# Liver microsome [17] = assay: Drug metabolism in human liver microsomes assessed as 17-aminogeldanamycin formation at 37 degC in presence of reduced GSH by liquid chromatography-tandem mass spectrometry; format: ADME; conditions: read-out: Km(app)
# [18] = Terminal half life in human; format: ADME, organism-based; conditions: in vivo, read-out: beta t1/2 (converted)
structure (smiles),measurement,setting,value
COc1c(O)cc2c(O)c1C[C@@H](C)C[C@H](OC)[C@H](O)[C@@H](C)/C=C(\C)[C@H](OC(N)=O)[C@@H](OC)/C=C\C=C(/C)C(=O)N2,Drug metabolism,Liver microsome [1],metabolite_detected
CO[C@H]1/C=C\C=C(/C)C(=O)NC2=CC(=O)C(NCCN(C)C)=C(C[C@@H](C)C[C@H](OC)[C@H](O)[C@@H](C)/C=C(\CO)[C@@H]1OC(N)=O)C2=O,Drug metabolism,Liver microsome [2],metabolite_detected
same,Drug metabolism,Cytochrome P450 3A4,metabolite_detected
same,Drug metabolism,Liver microsome [3],metabolite_detected
same,Drug metabolism,Liver microsome [4],metabolite_detected
same,Retention_time,Liver microsome [5],8.21 min
same,Drug metabolism,Liver microsome [6],metabolite_detected
same,Drug metabolism,Liver microsome [7],metabolite_detected
same,Drug metabolism,Liver microsome [8],metabolite_detected
same,Drug metabolism,Liver microsome [9],metabolite_detected
CO[C@H]1/C=C\C=C(/C)C(=O)NC2=CC(=O)C(NC(O)CN(C)C)=C(C[C@@H](C)C[C@H](OC)[C@H](O)[C@@H](C)/C=C(\C)[C@@H]1OC(N)=O)C2=O (some centres not stated),Drug metabolism,Liver microsome [2],metabolite_detected
same,Drug metabolism,Cytochrome P450 3A4,metabolite_detected
same,Drug metabolism,Liver microsome [3],metabolite_detected
same,Drug metabolism,Liver microsome [4],metabolite_detected
same,Retention_time,Liver microsome [5],9.04 min
same,Drug metabolism,Liver microsome [6],metabolite_detected
same,Drug metabolism,Liver microsome [7],metabolite_detected
same,Drug metabolism,Liver microsome [8],metabolite_detected
same,Drug metabolism,Liver microsome [9],metabolite_detected
CO[C@H]1/C=C\C=C(/C)C(=O)NC2=CC(=O)C(NCCN(C)C)=C(C[C@@H](C)C[C@H](O)[C@H](O)[C@@H](C)/C=C(\C)[C@@H]1OC(N)=O)C2=O,Drug metabolism,Liver microsome [2],metabolite_detected
same,Drug metabolism,Cytochrome P450 3A4,metabolite_detected
same,Drug metabolism,Liver microsome [3],metabolite_detected
same,Drug metabolism,Liver microsome [4],metabolite_detected
same,Retention_time,Liver microsome [5],7.57 min
same,Drug metabolism,Liver microsome [6],metabolite_detected
same,Drug metabolism,Liver microsome [7],metabolite_detected
same,Drug metabolism,Liver microsome [8],metabolite_detected
same,Drug metabolism,Liver microsome [9],metabolite_detected
CO[C@H]1C[C@H](C)CC2=C(NCCN(C)C)C(=O)C=C(NC(=O)/C(C)=C/C=C\[C@H](O)[C@@H](OC(N)=O)/C(C)=C/[C@H](C)[C@H]1O)C2=O,Drug metabolism,Liver microsome [2],metabolite_detected
same,Drug metabolism,Cytochrome P450 3A4,metabolite_detected
same,Drug metabolism,Liver microsome [3],metabolite_detected
same,Drug metabolism,Liver microsome [4],metabolite_detected
same,Retention_time,Liver microsome [5],7.13 min
same,Drug metabolism,Liver microsome [6],metabolite_detected
same,Drug metabolism,Liver microsome [7],metabolite_detected
same,Drug metabolism,Liver microsome [8],metabolite_detected
same,Drug metabolism,Liver microsome [9],metabolite_detected
same,Drug metabolism,Liver microsome [10],metabolite_not_detected
CO[C@H]1/C=C\C=C(/C)C(=O)NC2=CC(=O)C(/N=C/CN(C)C)=C(C[C@@H](C)C[C@H](OC)[C@H](O)[C@@H](C)/C=C(\C)[C@@H]1OC(N)=O)C2=O,Retention_time,Liver microsome [5],8.4 min
COC1=C2C[C@@H](C)C[C@H](OC)[C@H](O)[C@@H](C)/C=C(\C)[C@H](OC(N)=O)[C@@H](OC)/C=C\C=C(/C)C(=O)NC(=CC1=O)C2=O [GELDANAMYCIN],remaining at 5 min,[11],75.3%
same,remaining at 2 h,[12],73%
same,remaining at 5 min,[13],75.3%
same,remaining at 2 h,[14],46.6%
C=CCNc1c(O)cc2c(O)c1C[C@@H](C)C[C@H](OC)[C@H](O)[C@@H](C)/C=C(\C)[C@H](OC(N)=O)[C@@H](OC)/C=C\C=C(/C)C(=O)N2 [RETASPIMYCIN],Drug metabolism,Liver microsome [15],metabolite_not_detected
C=CCNC1=C2C[C@@H](C)C[C@H](OC)[C@H](O)[C@@H](C)/C=C(\C)[C@H](OC(N)=O)[C@@H](OC)/C=C\C=C(/C)C(=O)NC(=CC1=O)C2=O [TANESPIMYCIN],Stability,Liver microsome [16],Unstable
same,Km,Liver microsome [17],29.1 µM
same,half-life,[18],4 h
